Measurements reported in ChEMBL document CHEMBL4840316, “Structure-based screening for the discovery of 1,2,4-oxadiazoles as promising hits for the development of new anti-inflammatory agents interfering with eicosanoid biosynthesis pathways” (Eur J Med Chem, 2021).
Active and inactive are the calls of the source. The calls are words filed in the database; no cut-off is given here.

Experiments:
Prostaglandin E synthase = target: T1, Prostaglandin E synthase (Homo sapiens, UniProt O14684); experiment: Inhibition of mPGES-1 obtained from IL-beta stimulated human A549 cells microsomes assessed as residual activity by measuring conversion of PGH2 to PGE2 by cell-free RP-HPLC method; set-up: species or system Microsome
T1 sequence (O14684 whole entry): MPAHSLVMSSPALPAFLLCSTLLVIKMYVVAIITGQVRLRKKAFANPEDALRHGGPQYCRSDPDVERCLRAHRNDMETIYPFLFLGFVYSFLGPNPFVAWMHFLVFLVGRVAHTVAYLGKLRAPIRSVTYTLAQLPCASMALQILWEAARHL
Summary of the method: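 Microsomes from A549 cells stimulated with IL-1β (1 ng/ml) for 48 h. Diluted in 0.1 M potassium phosphate pH 7.4 with 2.5 mM glutathione. Pre-incubated 15 min on ice with compound (single 10 µM, or 0.03–10 µM for the curve) or 1% DMSO. 20 µM PGH2 added for 1 min; stopped with FeCl3/citric acid containing 11β-PGE2 standard. PGE2 measured by SPE and RP-HPLC. n = 3.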

Mus musculus [1] = experiment: Antiinflammatory activity in zymosan-induced CD-1 mouse peritonitis model assessed as reduction in zymosan-induced TNF-alpha level in peritoneal exudate at 10 mg/kg, ip treated with compound for 30 mins after 4 hrs zymosan stimulation by ELISA; assay type: functional, organism-based
Summary of the method: (§1)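 Male CD-1 mice (10–14 wk, 25–30 g), n = 6/group. Zymosan A (500 mg/kg in PBS, boiled) given i.p.; test compound (0.1–10 mg/kg in DMSO/saline 1:3) i.p. 30 min later. Exudates collected by 2 mL PBS lavage at 4 or 24 h. Cells spun at 4 °C and cytokines in supernatant measured by sandwich ELISA at 450 nm. Values normalized to exudate levels, mean ± S.D.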

Mus musculus [2] = experiment: Antiinflammatory activity in zymosan-induced CD-1 mouse peritonitis model assessed as reduction in zymosan-induced neutrophil recruitment at 10 mg/kg, ip treated with compound for 30 mins after 4 hrs zymosan stimulation by ELISA; assay type: functional, organism-based
Summary of the method: (§2)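 Male CD-1 mice (10–14 wk, 25–30 g), n = 6/group, injected i.p. with boiled zymosan A (500 mg/kg in PBS). Compound (0.1–10 mg/kg, DMSO/saline 1:3) given i.p. 30 min afterwards. Peritoneal lavage with 2 mL PBS at 4 or 24 h. Total leukocytes counted by automated counter with trypan blue, normalized to exudate. Mean ± S.D.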

Mus musculus [3] = experiment: Antiinflammatory activity in zymosan-induced CD-1 mouse peritonitis model assessed as reduction in zymosan-induced IL-1beta level in peritoneal exudate at 10 mg/kg, ip treated with compound for 30 mins after 4 hrs zymosan stimulation by ELISA; assay type: functional, organism-based; summary of the method: as §1
Mus musculus [4] = experiment: Effect on IL-6 level in zymosan-induced CD-1 mouse peritonitis model in peritoneal exudate at 10 mg/kg, ip treated with compound for 30 mins after 4 to 24 hrs zymosan stimulation by ELISA; assay type: functional, organism-based; summary of the method: as §1
Mus musculus [5] = experiment: Antiinflammatory activity in zymosan-induced CD-1 mouse peritonitis model assessed as reduction in zymosan-induced neutrophil recruitment at 1 mg/kg, ip treated with compound for 30 mins after 4 hrs zymosan stimulation by ELISA; assay type: functional, organism-based; summary of the method: as §2
Mus musculus [6] = experiment: Effect on IL-10 level in zymosan-induced CD-1 mouse peritonitis model in peritoneal exudate at 10 mg/kg, ip treated with compound for 30 mins after 4 to 24 hrs zymosan stimulation by ELISA; assay type: functional, organism-based; summary of the method: as §1
Mus musculus [7] = experiment: Antiinflammatory activity in zymosan-induced CD-1 mouse peritonitis model assessed as reduction in zymosan-induced IL-1beta level in peritoneal exudate at 10 mg/kg, ip treated with compound for 30 mins after 24 hrs zymosan stimulation by ELISA; assay type: functional, organism-based; summary of the method: as §1
Mus musculus [8] = experiment: Antiinflammatory activity in zymosan-induced CD-1 mouse peritonitis model assessed as reduction in zymosan-induced TNF-alpha level in peritoneal exudate at 10 mg/kg, ip treated with compound for 30 mins after 24 hrs zymosan stimulation by ELISA; assay type: functional, organism-based; summary of the method: as §1
[9] = target: T2, Prostaglandin G/H synthase 1 (Ovis aries) (UniProt P05979); experiment: Inhibition of ovine COX-1 assessed as residual activity at 10 uM using arachidonic acid as substrate preincubated for 5 mins followed by substrate addition and measured after 5 mins by RP-HPLC method relative to control
T2 sequence (whole entry): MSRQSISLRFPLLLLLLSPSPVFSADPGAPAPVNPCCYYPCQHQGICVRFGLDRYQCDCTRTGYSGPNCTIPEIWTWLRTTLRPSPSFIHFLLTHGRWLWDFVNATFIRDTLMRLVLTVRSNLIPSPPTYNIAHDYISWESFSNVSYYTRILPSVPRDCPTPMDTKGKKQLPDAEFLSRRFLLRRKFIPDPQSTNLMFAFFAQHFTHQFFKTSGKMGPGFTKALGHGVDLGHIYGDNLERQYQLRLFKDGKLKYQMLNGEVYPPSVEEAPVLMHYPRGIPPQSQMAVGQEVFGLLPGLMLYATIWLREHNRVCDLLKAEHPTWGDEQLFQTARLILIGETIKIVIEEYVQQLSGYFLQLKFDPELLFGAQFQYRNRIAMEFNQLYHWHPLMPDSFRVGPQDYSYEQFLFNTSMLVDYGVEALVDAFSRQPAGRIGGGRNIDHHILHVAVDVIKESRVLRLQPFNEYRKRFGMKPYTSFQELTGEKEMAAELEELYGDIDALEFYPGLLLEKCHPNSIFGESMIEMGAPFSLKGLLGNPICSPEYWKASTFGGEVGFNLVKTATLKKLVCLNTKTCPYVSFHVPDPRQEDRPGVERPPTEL
Summary of the method: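 Ovine COX-1 (50 U/mL) or human recombinant COX-2 (20 U/mL) in 100 mM Tris pH 8 with 5 mM glutathione, 100 µM EDTA and 5 µM hemoglobin. Pre-incubated with compound or 0.1% DMSO for 5 min at room temperature, then 1 min at 37 °C. Started with AA (5 µM for COX-1, 2 µM for COX-2), run 5 min at 37 °C. 12-HHT measured by RP-HPLC.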

IC50 (Prostaglandin E synthase) [µM]	Activity [9] [%]	SMILES	Activity (Mus musculus [1])	Activity (Mus musculus [2])	Activity (Mus musculus [3])	Activity (Mus musculus [4])	Activity (Mus musculus [5])	Activity (Mus musculus [6])	Activity (Mus musculus [7])	Activity (Mus musculus [8])
3.6	–	Oc1c(F)c(F)cc(-c2nc(-c3ccc(-c4ccsc4)cc3)no2)c1F	Active	Active	Active	inactive	Active	inactive	Active	Active
–	47.7	Oc1cccc(CCc2nc(-c3ccc(-c4ccsc4)cc3)no2)c1	–	–	–	–	–	–	–	–
